≈ marks a conversion by molar mass, not a printed value. Calls of active or inactive are those of the source. The calls are words filed in the database; no cut-off is given here.
Tests used:
[1] = test system: BXPC-3; experiment: Growth inhibition of human BXPC3 cells; assay type: functional
[2] = test system: SK-N-SH; experiment: Growth inhibition of human SK-N-SH cells; assay type: functional
[3] = test system: OVCAR-3; experiment: Growth inhibition of human OVCAR-3 cells; assay type: functional
How it was run: (§1)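 NCI 60-cell-line screen run by the standard NCI protocol. Each test agent ran in quadruplicate, with a top concentration of 10^-5 M and five log-spaced dilutions. GI50 values were averaged and reported as negative log GI50.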

[4] = test system: SF-295; experiment: (§2) Growth inhibition of human SF295 cells; assay type: functional
How it was run: (§3)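 NCI human tumor cell line panel screen run to the standard NCI protocol. Each compound tested in quadruplicate with a top concentration of 10^-5 M and five log-spaced dilutions. GI50 values were averaged across replicates and reported as negative log GI50.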

[5] = test system: SW-1736; experiment: Growth inhibition of human SW1736 cells; assay type: functional
[6] = test system: NCI-H460; experiment: (§4) Growth inhibition of human NCI-H460 cells; assay type: functional; how it was run: as §1
[7] = test system: KM-20L2; experiment: Growth inhibition of human KM20L2 cells; assay type: functional
[8] = test system: FaDu; experiment: Growth inhibition of human FaDu cells; assay type: functional
[9] = test system: DU-145; experiment: Growth inhibition of human DU145 cells; assay type: functional; how it was run: as §1
[10] = test system: P388; experiment: Growth inhibition of mouse P388 cells; assay type: functional
[11] = test system: Candida albicans; experiment: Antifungal activity against Candida albicans ATCC 90028 at 100 ug/disk by disk diffusion method; assay type: functional, organism-based
[12] = test system: Cryptococcus neoformans; experiment: Antifungal activity against Cryptococcus neoformans ATCC 90112 at 100 ug/disk by disk diffusion method; assay type: functional, organism-based
[13] = test system: Micrococcus luteus; experiment: Antibacterial activity against Micrococcus luteus Presque Isle 456 at 100 ug/disk by disk diffusion method; assay type: functional, organism-based
[14] = test system: Staphylococcus aureus; experiment: Antibacterial activity against Staphylococcus aureus ATCC 29213 at 100 ug/disk by disk diffusion method; assay type: functional, organism-based
[15] = test system: Enterococcus faecalis; experiment: Antibacterial activity against Enterococcus faecalis ATCC 29212 at 100 ug/disk by disk diffusion method; assay type: functional, organism-based
[16] = test system: Bacillus subtilis; experiment: Antibacterial activity against Bacillus subtilis Presque Isle 620 by disk diffusion method; assay type: functional
[17] = test system: Streptococcus pneumoniae; experiment: Antibacterial activity against Streptococcus pneumoniae ATCC 6303 by disk diffusion method; assay type: functional
[18] = test system: Streptococcus pneumoniae; experiment: Antibacterial activity against penicillin-resistant Streptococcus pneumoniae isolate by disk diffusion method; assay type: functional
[19] = test system: Streptococcus pneumoniae; experiment: Antibacterial activity against invasive Streptococcus pneumoniae isolate at 100 ug/disk by disk diffusion method; assay type: functional, organism-based
[20] = test system: Streptococcus sp. 'group A'; experiment: Antibacterial activity against group A Streptococcus isolate by disk diffusion method; assay type: functional
[21] = test system: Stenotrophomonas maltophilia; experiment: Antibacterial activity against Stenotrophomonas maltophilia ATCC 13637 at 100 ug/disk by disk diffusion method; assay type: functional, organism-based
[22] = test system: Escherichia coli; experiment: Antibacterial activity against Escherichia coli ATCC 25922 at 100 ug/disk by disk diffusion method; assay type: functional, organism-based
[23] = test system: Enterobacter cloacae; experiment: Antibacterial activity against Enterobacter cloacae ATCC 13047 at 100 ug/disk by disk diffusion method; assay type: functional, organism-based
[24] = test system: Neisseria gonorrhoeae; experiment: Antibacterial activity against Neisseria gonorrhoeae ATCC 49226 by disk diffusion method; assay type: functional
[25] = test system: Neisseria gonorrhoeae; experiment: Antibacterial activity against penicillin-resistant Neisseria gonorrhoeae isolate by disk diffusion method; assay type: functional
[26] = test system: CCRF-CEM; experiment: Growth inhibition of human CCRF-CEM cells; assay type: functional; how it was run: as §1
[27] = Growth inhibition of human HL60(TB) cells; assay type: functional, HL-60(TB); conditions: HL-60
How it was run: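 NCI human tumour cell-line panel screen run by the standard NCI protocol. Each compound was tested in quadruplicate, with an upper concentration limit of 10^-5 M and five log-spaced dilutions. GI50 values were averaged and reported as negative log GI50.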

[28] = test system: K562; experiment: Growth inhibition of human K562 cells; assay type: functional; how it was run: as §1
[29] = test system: MOLT-4; experiment: Growth inhibition of human MOLT4 cells; assay type: functional; how it was run: as §1
[30] = test system: RPMI-8226; experiment: Growth inhibition of human RPMI8226 cells; assay type: functional; how it was run: as §1
[31] = test system: SR; experiment: Growth inhibition of human SR cells; assay type: functional; how it was run: as §3
[32] = test system: A549; experiment: Growth inhibition of human A549/ATCC cells; assay type: functional; how it was run: as §1
[33] = test system: HOP-62; experiment: Growth inhibition of human HOP62 cells; assay type: functional; how it was run: as §1
[34] = test system: HOP-92; experiment: Growth inhibition of human HOP92 cells; assay type: functional; how it was run: as §1
[35] = test system: NCI-H226; experiment: Growth inhibition of human NCI-H226 cells; assay type: functional; how it was run: as §1
[36] = test system: NCI-H460; experiment: as §4; assay type: functional; how it was run: as §1; remark: listed apart in the source
[37] = test system: NCI-H522; experiment: Growth inhibition of human NCI-H522 cells; assay type: functional; how it was run: as §1
[38] = test system: COLO 205; experiment: Growth inhibition of human COLO205 cells; assay type: functional; how it was run: as §1
[39] = test system: KM12; experiment: Growth inhibition of human KM12 cells; assay type: functional; how it was run: as §1
[40] = test system: SW-620; experiment: Growth inhibition of human SW620 cells; assay type: functional; how it was run: as §3
[41] = test system: SNB-75; experiment: Growth inhibition of human SNB75 cells; assay type: functional; how it was run: as §3
[42] = test system: U-251; experiment: Growth inhibition of human U251 cells; assay type: functional; how it was run: as §3
[43] = test system: LOX IMVI; experiment: Growth inhibition of human LOX IMVI cells; assay type: functional; how it was run: as §1
[44] = test system: Malme-3M; experiment: Growth inhibition of human MALME-3M cells; assay type: functional; how it was run: as §1
[45] = test system: SK-MEL-5; experiment: Growth inhibition of human SK-MEL-5 cells; assay type: functional; how it was run: as §3
[46] = test system: UACC-62; experiment: Growth inhibition of human UACC62 cells; assay type: functional; how it was run: as §3
[47] = test system: IGROV-1; experiment: Growth inhibition of human IGROV1 cells; assay type: functional; how it was run: as §1
[48] = test system: OVCAR-4; experiment: Growth inhibition of human OVCAR4 cells; assay type: functional; how it was run: as §1
[49] = test system: OVCAR-8; experiment: Growth inhibition of human OVCAR8 cells; assay type: functional; how it was run: as §1
[50] = test system: 786-0; experiment: Growth inhibition of human 786-0 cells; assay type: functional; how it was run: as §1
[51] = test system: ACHN; experiment: Growth inhibition of human ACHN cells; assay type: functional; how it was run: as §1
[52] = test system: RXF 393; experiment: Growth inhibition of human RXF393 cells; assay type: functional; how it was run: as §3
[53] = test system: SN12C; experiment: Growth inhibition of human SN12C cells; assay type: functional; how it was run: as §3
[54] = test system: PC-3; experiment: Growth inhibition of human PC3 cells; assay type: functional; how it was run: as §1
[55] = test system: MCF7; experiment: Growth inhibition of human MCF7 cells; assay type: functional; how it was run: as §1
[56] = test system: MCF7; experiment: Growth inhibition of human adriamycin-resistant MCF7 cells; assay type: functional; how it was run: as §3
[57] = test system: MDA-MB-231; experiment: Growth inhibition of human MDA-MB-231/ATCC cells; assay type: functional; how it was run: as §1
[58] = test system: Hs-578T; experiment: Growth inhibition of human HS578T cells; assay type: functional; how it was run: as §1
[59] = test system: MDA-MB-435; experiment: Growth inhibition of human MDA-MB-435 cells; assay type: functional; how it was run: as §1
[60] = test system: MDA-N; experiment: Growth inhibition of human MDA-N cells; assay type: functional; how it was run: as §1
[61] = test system: T47D; experiment: Growth inhibition of human T47D cells; assay type: functional; how it was run: as §3
[62] = test system: SF-268; experiment: Growth inhibition of human SF268 cells; assay type: functional; how it was run: as §3
[63] = test system: SF-295; experiment: as §2; assay type: functional; how it was run: as §3; remark: listed apart in the source
[64] = test system: SF-539; experiment: Growth inhibition of human SF539 cells; assay type: functional; how it was run: as §3

Compound `C/C=C(/C)C(=O)OC[C@H]1C2=C(C=C3[C@H]4c5c(O)c(OC)c(C)c(O)c5C(=O)[C@@H](C(=O)N31)N4C)C(=O)C(C)=C(OC)C2=O` [CRIBROSTATIN 5] has a GI50 [1] of 5.6 mg/L (≈ 9.68 µM), a GI50 [2] of 3.6 mg/L (≈ 6.22 µM) and a GI50 [3] of 2.2 mg/L (≈ 3.8 µM). For the same compound, the EC50 ([3]; read-out: ED50 (the source's name)) was 2.2 mg/L (≈ 3.8 µM), the GI50 [4] was > 10 mg/L and the GI50 [5] was > 10 mg/L. The GI50 [6] was > 10 mg/L, the GI50 [7] was > 10 mg/L and the GI50 [8] was 0.26 mg/L (≈ 0.449 µM). The GI50 [9] was > 10 mg/L, the GI50 [10] was 24.6 mg/L (≈ 42.5 µM) and the Activity [11] was “inactive”. For the same compound, the Activity [12] was “inactive”, the Activity [13] was “inactive” and the Activity [14] was “inactive”. For the same compound, the Activity [15] was “inactive”, the MIC [16] was 12.5 µg/disc and the MIC [17] was 6.25 µg/disc. For the same compound, the MIC [18] was 50 µg/disc, the Activity [19] was “inactive” and the MIC [20] was 12.5 µg/disc. The Activity [21] was “inactive”, the Activity [22] was “inactive” and the Activity [23] was “inactive”. For the same compound, the MIC [24] was 6.25 µg/disc, the MIC [25] was 1.56 µg/disc and the GI50 [26] was 1.7 µM. For the same compound, the GI50 [27] was 5.37 µM, the GI50 [28] was 4.37 µM and the GI50 [29] was 1.91 µM. It also gave a GI50 [30] of 6.17 µM, a GI50 [31] of 3.8 µM and a GI50 [32] of 8.71 µM. It also gave a GI50 [33] of 7.59 µM, a GI50 [34] of 8.13 µM and a GI50 [35] of 7.94 µM. For the same compound, the GI50 [36] was 7.59 µM, the GI50 [37] was 4.17 µM and the GI50 [38] was 8.13 µM. The GI50 [39] was 9.12 µM, the GI50 [40] was 6.92 µM and the GI50 [41] was 5.62 µM. The GI50 [42] was 6.46 µM, the GI50 [43] was 3.31 µM and the GI50 [44] was 0.389 µM. It also gave a GI50 [45] of 8.13 µM, a GI50 [46] of 9.77 µM and a GI50 [47] of 8.51 µM. The GI50 [48] was 1.82 µM, the GI50 [49] was 4.27 µM and the GI50 [50] was 6.17 µM. The GI50 [51] was 7.94 µM, the GI50 [52] was 5.25 µM and the GI50 [53] was 7.08 µM. It also gave a GI50 [54] of 9.12 µM, a GI50 [55] of 8.13 µM and a GI50 [56] of 6.76 µM. It also gave a GI50 [57] of 2.69 µM, a GI50 [58] of 8.71 µM and a GI50 [59] of 1.82 µM. It also gave a GI50 [60] of 2.19 µM, a GI50 [61] of 2.09 µM and a GI50 [62] of 9.55 µM. For the same compound, the GI50 [63] was 8.91 µM and the GI50 [64] was 5.75 µM.

Source: ChEMBL document CHEMBL1142628, “Antineoplastic agents 430. Isolation and structure of cribrostatins 3, 4, and 5 from the republic of maldives cribrochalina species” (2000)
